# Laboratory results from ChEMBL document CHEMBL1137210, “DNA binding ligands with improved in vitro and in vivo potency against drug-resistant Staphylococcus aureus” (2004).
# Columns and labels:
# Type in all cases: functional
# Staphylococcus aureus [1] = assay: Minimum inhibitory concentration required for antibacterial activity against methicillin-resistant Staphylococcus aureus 27660
# Staphylococcus aureus [2] = assay: Minimum inhibitory concentration required for antibacterial activity against methicillin-resistant Staphylococcus aureus with 4% human plasma albumin
# Summary of the method: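 MIC against MRSA determined with 4% human plasma albumin present in the test medium.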
# Staphylococcus aureus [3] = assay: Minimum inhibitory concentration required for antibacterial activity against methicillin-susceptible Staphylococcus aureus 13709
# Staphylococcus aureus [4] = assay: Minimum inhibitory concentration required for antibacterial activity against methicillin-resistant Staphylococcus aureus with 2% human plasma albumin
# Summary of the method: (§1)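 MRSA ATCC 27660, with 2% human plasma albumin added to the test medium during MIC determination.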
# Streptococcus pneumoniae = assay: Minimum inhibitory concentration required for antibacterial activity against penicillin-resistant Streptococcus pneumoniae 51422
# Enterococcus faecium = assay: Minimum inhibitory concentration required for antibacterial activity against vancomycin-resistant Enterococcus faecium 51559
# Mus musculus [5] = assay: No. of mice survived infected intraperitoneally with methicillin-resistant Staphylococcus aureus after 5 days of treatment at a dose of 25 mg/kg (Total mice tested 5); conditions: route intravenous
# Summary of the method: (§2)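 Mouse peritonitis model: intraperitoneal infection with a 5–10 × LD50 inoculum of MRSA ATCC 27660. A single intravenous dose was given 1 h post-infection, alongside vehicle and vancomycin controls. Animals were monitored for 5 days, with survival as the primary endpoint; 5 mice per dose group.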
# Staphylococcus aureus [6] = assay: Minimum inhibitory concentration required for antibacterial activity against methicillin-resistant Staphylococcus aureus with 2% human plasma albumin; value ranges from 0.13-0.25; summary of the method: as §1
# Staphylococcus aureus [7] = assay: Minimum inhibitory concentration required for antibacterial activity against vancomycin-resistant Staphylococcus aureus HMC3
# Mus musculus [8] = assay: No. of mice survived infected intraperitoneally with methicillin-resistant Staphylococcus aureus after 5 days of treatment at a dose of 10 mg/kg (Total mice tested 5); summary of the method: as §2
# Staphylococcus aureus [9] = assay: Minimum inhibitory concentration required for antibacterial activity against methicillin-resistant Staphylococcus aureus 27660; value ranges from 0.06-0.13
# Mus musculus [10] = assay: No. of mice survived infected intraperitoneally with methicillin-resistant Staphylococcus aureus after 5 days of treatment at a dose of 3 mg/kg (Total mice tested 5); summary of the method: as §2
# Staphylococcus aureus [11] = assay: Minimum inhibitory concentration required for antibacterial activity against methicillin-susceptible Staphylococcus aureus 13709; value ranges from 0.03-0.06
# Staphylococcus aureus [12] = assay: Minimum inhibitory concentration required for antibacterial activity against methicillin-resistant Staphylococcus aureus 27660; value ranges from 0.03-0.06
# Staphylococcus aureus [13] = assay: Minimum inhibitory concentration required for antibacterial activity against methicillin-resistant Staphylococcus aureus with 2% human plasma albumin; value ranges from 0.25-1; summary of the method: as §1
# Mus musculus [14] = assay: No. of mice survived infected intraperitoneally with methicillin-resistant Staphylococcus aureus after 5 days of treatment at a dose of 1 mg/kg (Total mice tested 5); summary of the method: as §2
# Staphylococcus aureus [15] = assay: Minimum inhibitory concentration required for antibacterial activity against methicillin-susceptible Staphylococcus aureus 13709; value ranges from <0.03-0.06
# Staphylococcus aureus [16] = assay: Minimum inhibitory concentration required for antibacterial activity against methicillin-resistant Staphylococcus aureus with 2% human plasma albumin; value ranges from 0.13-1; summary of the method: as §1
# Staphylococcus aureus [17] = assay: Minimum inhibitory concentration required for antibacterial activity against methicillin-resistant Staphylococcus aureus 27660; value ranges from 0.25-0.5
# Staphylococcus aureus [18] = assay: Minimum inhibitory concentration required for antibacterial activity against methicillin-susceptible Staphylococcus aureus 13709; value ranges from 0.13-0.06
# Staphylococcus aureus [19] = assay: Minimum inhibitory concentration required for antibacterial activity against methicillin-resistant Staphylococcus aureus with 2% human plasma albumin; value ranges from 1-2; summary of the method: as §1
# [20] = Staphylococcus aureus, Plasma, read-out: MIC
SMILES,MIC (Staphylococcus aureus [1]),MIC (Staphylococcus aureus [3]),MIC (Staphylococcus aureus [4]; [20]),MIC (Streptococcus pneumoniae),MIC (Enterococcus faecium),Efficacy (Mus musculus [5]),other results
Cn1cc(NC(=O)c2ccc(NC(=O)c3cc(NC(=O)c4cc5ccccc5cn4)cn3C)cc2)cc1C(=O)NCCN1CCC(O)CC1,0.5 µg/mL,0.5 µg/mL,,,,,MIC (Staphylococcus aureus [2]): 16 µg/mL
Cn1cc(NC(=O)c2ccc(NC(=O)c3nc(NC(=O)c4cc5ccccc5cn4)cn3C)cc2)cc1C(=O)NCCN1CCOCC1,16 µg/mL,2 µg/mL,32 µg/mL,0.5 µg/mL,0.5 µg/mL,,
COC1CCN(CCNC(=O)c2cc(NC(=O)c3ccc(NC(=O)c4cc(NC(=O)c5cc6ccccc6cn5)cn4C)cc3)cn2C)CC1,1 µg/mL,1 µg/mL,8 µg/mL,,,,
COC1CCN(CCNC(=O)c2nc(NC(=O)c3ccc(NC(=O)c4cc(NC(=O)c5cc6ccccc6cn5)cn4C)cc3)cn2C)CC1,0.03 µg/mL,0.03 µg/mL,,,,2,MIC (Staphylococcus aureus [6]): 0.25 µg/mL
Cn1cc(NC(=O)c2cc3ccccc3cn2)cc1C(=O)Nc1ccc(C(=O)Nc2cn(C)c(C(=O)NCCN3CCN(CCO)CC3)n2)cc1,0.06 µg/mL,0.06 µg/mL,1 µg/mL,,,5,
Cn1cc(NC(=O)c2cc3ccccc3cn2)cc1C(=O)Nc1ccc(C(=O)Nc2cn(C)c(C(=O)NCCN3CCOCC3)n2)cc1,0.008 µg/mL,0.008 µg/mL,0.13 µg/mL,0.03 µg/mL,0.008 µg/mL,,MIC (Staphylococcus aureus [7]): 0.008 µg/mL; Efficacy (Mus musculus [8]): 1
Cn1cc(NC(=O)c2ccc(NC(=O)c3cc(NC(=O)c4cc5ccccc5cn4)cn3C)cc2)cc1C(=O)NCCN1CCOCC1,0.06 µg/mL,0.06 µg/mL,1 µg/mL,0.06 µg/mL,1 µg/mL,5,MIC (Staphylococcus aureus [4]): 1 µg/mL; MIC (Staphylococcus aureus [7]): 0.25 µg/mL; MIC (Staphylococcus aureus [9]): 0.13 µg/mL; Efficacy (Mus musculus [8]): 3; Efficacy (Mus musculus [10]): 0; MIC (Staphylococcus aureus [11]): 0.06 µg/mL
Cn1cc(NC(=O)c2ccc(NC(=O)c3nc(NC(=O)c4cc5ccccc5cn4)cn3C)cc2)nc1C(=O)NCCN1CCOCC1,0.06 µg/mL,0.13 µg/mL,1 µg/mL,0.25 µg/mL,0.13 µg/mL,,
Cn1cc(NC(=O)c2cc3ccccc3cn2)cc1C(=O)Nc1ccc(C(=O)Nc2cn(C)c(C(=O)NCCN3CCC(O)CC3)n2)cc1,,,,,,5,MIC (Staphylococcus aureus [12]): 0.06 µg/mL; MIC (Staphylococcus aureus [13]): 1 µg/mL; Efficacy (Mus musculus [8]): 5; Efficacy (Mus musculus [14]): 0; MIC (Staphylococcus aureus [15]): 0.06 µg/mL; Efficacy (Mus musculus [10]): 2
Cn1cc(NC(=O)c2ccc(NC(=O)c3cc(NC(=O)c4cc5ccccc5cn4)cn3C)cc2)cc1C(=O)NCCN1CCN(CCO)CC1,16 µg/mL,32 µg/mL,> 32 µg/mL,,,,
Cn1cc(NC(=O)c2cc3cc4c(cc3s2)OCO4)cc1C(=O)Nc1ccc(C(=O)Nc2cn(C)c(C(=O)NCCN3CCC(O)CC3)n2)cc1,0.008 µg/mL,0.008 µg/mL,,,,,MIC (Staphylococcus aureus [7]): 0.008 µg/mL; Efficacy (Mus musculus [14]): 3; MIC (Staphylococcus aureus [16]): 1 µg/mL; Efficacy (Mus musculus [10]): 4
COCCN(CCNC(=O)c1nc(NC(=O)c2ccc(NC(=O)c3cc(NC(=O)c4cc5ccccc5cn4)cn3C)cc2)cn1C)CCOC,,,,,,0,MIC (Staphylococcus aureus [17]): 0.5 µg/mL; MIC (Staphylococcus aureus [18]): 0.13 µg/mL; MIC (Staphylococcus aureus [19]): 2 µg/mL
COCCN(CCNC(=O)c1cc(NC(=O)c2ccc(NC(=O)c3cc(NC(=O)c4cc5ccccc5cn4)cn3C)cc2)cn1C)CCOC,8 µg/mL,4 µg/mL,32 µg/mL,,,,
